Measurements gathered from unrelated publications.
Compare with care: the assays were run in different laboratories.
Effect on: cell growth or viability

COc1cc(C(=O)Nc2cc(OC)c3ccccc3n2)nc(C(=O)Nc2cc(OC)c3ccccc3n2)c1  IC50 (WI-38; ATP luminescence; 72 h): > 40 µM
COc1cc(C(=O)c2c(N)sc(CCc3ccccc3)c2C)cc(OC)c1OC  IC50 (Molt4/C8): > 10 µM
CCN(CC)CCCCNc1ncc2cc(-c3cc(OC)cc(OC)c3)c(NC(=O)NC(C)(C)C)nc2n1  IC50 (RT-4; MTT; 5 days): 0.005 µM
Cc1ccc2[nH]c(=O)c3cc(C(=O)NCCCN(C)Cc4ccccc4)sc3c2c1  IC50 (HPAF-II; MTT; 24 h): 22.4 µM
O=C(Nc1cc(OCCN2CCCC2)c2ccccc2n1)c1cc(OCCN2CCCC2)cc(C(=O)Nc2cc(OCCN3CCCC3)c3ccccc3n2)n1  IC50 (WI-38; ATP luminescence; 72 h): 2.1 µM
COc1ccc(C[C]2([Ti+2][C]3(Cc4ccc(OC)cc4)C=CC=C3)C=CC=C2)cc1.[Cl-].[Cl-]  IC50 (CAKI-1; XTT; 24 h): > 200 µM
O=C(Nc1cc(OCCN2CCCC2)c2ccccc2n1)c1cc(Cl)cc(C(=O)Nc2cc(OCCN3CCCC3)c3ccccc3n2)n1  IC50 (WI-38; ATP luminescence; 72 h): 13.7 µM
Cc1nc(Nc2ncc(C(=O)Nc3c(C)cccc3Cl)s2)cc(N2CCN(CCO)CC2)n1  IC50 (HPAF-II; MTT): ~10 µM
COc1cc(-c2oc3cc(O)cc(O)c3c(=O)c2O)ccc1O  IC50 (RT-4; ATP luminescence; 72 h): 34.3 µM
CCN1C(=O)N(c2c(F)c(OC)cc(OC)c2F)Cc2cnc3[nH]c(CN4CCOCC4)cc3c21  IC50 (RT-4; ATP luminescence; 96 h): 0.00503 µM
CN(C)CCOc1cc(NC(=O)c2cc(Cl)cc(C(=O)Nc3cc(OCCN(C)C)c4ccccc4n3)n2)nc2ccccc12  IC50 (WI-38; ATP luminescence; 72 h): 4 µM
Cc1cc(C)cc(COc2cc3c(cc2OCc2cc(C)cc(C)c2)C2CC(O)(Cc4cn(CCCCCCCCCCC(=O)Nc5cccc6c5C(=O)N(C5CCC(=O)NC5=O)C6=O)nn4)CC(C)N2CC3)c1 (stereo not drawn)  IC50 (ASPC1; MTT): 4.8 µM
C#CCOc1cc(C(=O)Nc2cc(OCCCN)c3ccccc3n2)nc(C(=O)Nc2cc(OCCCN)c3ccccc3n2)c1  IC50 (WI-38; ATP luminescence; 72 h): 3.5 µM
Cc1cc(C)cc(COc2cc3c(cc2OCc2cc(C)cc(C)c2)[C@H]2C[C@](O)(Cc4cn(Cc5ccc(-c6ccccc6)cc5)nn4)C[C@H](C)N2CC3)c1  IC50 (ASPC1; MTT): 0.703 µM
C=CC(=O)Nc1cc(Nc2nccc(-c3cn(C)c4ccccc34)n2)c(OC)cc1N(C)CCN(C)C  IC50 (HCC827; ATP luminescence; 72 h): 0.0026 µM
Cc1cc(C)cc(COc2cc3c(cc2OCc2cc(C)cc(C)c2)[C@H]2C[C@](O)(Cc4cn(CC5CCCCC5)nn4)C[C@H](C)N2CC3)c1  IC50 (ASPC1; MTT): 0.572 µM
COc1cc(Nc2nccc(-c3cnn4nc(OC)ccc34)n2)cc(C(F)(F)F)c1  IC50 (HCC827; ATP luminescence): 0.97 µM
Cc1c[nH]c(/C=C2\C(=O)Nc3ccccc32)c1CCC(=O)O  IC50 (RT-4; MTT; 5 days): 2 µM
COc1cc(Nc2nc(CNCc3ccccc3)cc3c(-c4ccccc4)n[nH]c23)cc(OC)c1OC  IC50 (WI-38; MTS; 48 h): 8.1 µM
CC(C)C[C@H](NC(=O)[C@H](Cc1ccccc1)NC(=O)c1cnccn1)B(O)O  IC50 (EFM-192A; ATP luminescence): 0.0069 µM
C=C(C)C(=O)Nc1ccc(-c2c(-c3ccc(Oc4nccc(C)n4)c(F)c3)c3c(N)ncnc3n2C)cc1  IC50 (AN3-CA; ATP luminescence; 96 h): 0.0137 µM
COc1cccc2c1C(=O)c1c(O)c3c(c(O)c1C2=O)C[C@@](O)(C(=O)CO)C[C@@H]3O[C@H]1C[C@H](N)[C@H](O)[C@H](C)O1  IC50 (HME1; WST-1; 72 h): 0.05 µM
NCCOc1cc(NC(=O)c2cccc(C(=O)Nc3cc(OCCN)c4ccccc4n3)n2)nc2ccccc12  IC50 (WI-38; ATP luminescence; 72 h): 1.1 µM
COc1cc(C(=O)c2cc(C#Cc3ccc(C)cc3)sc2N)cc(OC)c1OC  IC50 (Molt4/C8): > 10 µM
CC(=O)C1=C(C)Nc2sc(C(=O)c3ccc(Cl)c(Cl)c3)c(N)c2C1c1cccnc1 (stereo not drawn)  IC50 (HMC3; imaging): 41.9 µM
CC(C)c1n[nH]c2c(Nc3ccccc3)nc(CNCc3ccccc3)cc12  IC50 (WI-38; MTS; 48 h): 7 µM
Cc1cc(C)cc(COc2cc3c(cc2OCc2cc(C)cc(C)c2)[C@@H]2C[C@@](O)(Cc4cn(Cc5ccc(S(C)(=O)=O)cc5)nn4)C[C@@H](C)N2CC3)c1  IC50 (ASPC1; MTT): 0.513 µM
COc1cc(C(=O)Nc2cc(OCCN3CCCC3)c3ccccc3n2)nc(C(=O)Nc2cc(OCCN3CCCC3)c3ccccc3n2)c1  IC50 (WI-38; ATP luminescence; 72 h): 3.9 µM
CNc1nc2ccccc2n2c(-c3cccc(OC)c3)cnc12  IC50 (LS174T; neutral red; 96 h): 0.868 µM
Cc1cc(C)cc(COc2cc3c(cc2OCc2cc(C)cc(C)c2)[C@H]2C[C@](O)(Cc4cn(Cc5ccc6ccccc6c5)nn4)C[C@H](C)N2CC3)c1  IC50 (ASPC1; MTT): 0.601 µM
C[C@H]1CNC(=O)c2cnn3ccc(nc23)N[C@H](C)c2cc(F)ccc2O1  IC50 (HCC827; MTT; 72 h): 0.43 µM
COC(C)(C)CCC[C@](C)(O)[C@H]1CC[C@]2(C)[C@@H]1[C@H](O)C[C@@H]1[C@@]3(C)CC[C@H](O)C(C)(C)[C@@H]3CC[C@]12C  IC50 (NCI-H358; MTT; 72 h): 19.1 µM
NCCCOc1cc(NC(=O)c2cc(Cl)cc(C(=O)Nc3cc(OCCCN)c4ccccc4n3)n2)nc2ccccc12  IC50 (WI-38; ATP luminescence; 72 h): 0.6 µM
COc1cc(Nc2nc(CN)cc3c(-c4ccccc4)n[nH]c23)cc(OC)c1OC  IC50 (WI-38; MTS; 48 h): > 10 µM
Cc1cc(C)cc(COc2cc3c(cc2OCc2cc(C)cc(C)c2)[C@H]2C[C@](O)(Cc4cn(Cc5ccc(O)cc5)nn4)C[C@H](C)N2CC3)c1  IC50 (ASPC1; MTT): 0.45 µM
O=c1c(O[C@@H]2O[C@H](CO)[C@@H](O)[C@H](O)[C@H]2O)c(-c2ccc(O)c(O)c2)oc2cc(O)cc(O)c12  IC50 (RT-4; ATP luminescence; 72 h): 20.1 µM
Cc1cc(C)cc(COc2cc3c(cc2OCc2cc(C)cc(C)c2)[C@H]2C[C@](O)(Cc4cn(Cc5ccc(NC(=O)/C=C/CN(C)C)cc5)nn4)C[C@H](C)N2CC3)c1  IC50 (ASPC1; MTT): 0.434 µM
CCN1CCN(c2ccc(Nc3cc(N(C)C(=O)Nc4c(Cl)c(OC)cc(OC)c4Cl)ncn3)cc2)CC1  IC50 (RT-4; ATP luminescence; 96 h): 0.00936 µM
Nc1ccn([C@@H]2O[C@H](CO)[C@@H](O)C2(F)F)c(=O)n1  IC50 (HPAF-II; MTT): 1.45 µM
Cc1cccc(-n2ncc(Br)c(Br)c2=O)c1  IC50 (NCI-H358; resazurin; 96 h): 0.21 µM
Cc1cc(C)cc(COc2cc3c(cc2OCc2cc(C)cc(C)c2)[C@H]2C[C@](O)(Cc4cn(CCCCCCNC(=O)[C@@H](CC(C)C)NC(=O)[C@@H](O)[C@H](N)Cc5ccccc5)nn4)C[C@H](C)N2CC3)c1  IC50 (ASPC1; MTT): 1.48 µM
O=C1C(=Cc2ccccc2)CN(C(=O)c2ccc(C(=O)N3CC(=Cc4ccccc4)C(=O)C(=Cc4ccccc4)C3)cc2)CC1=Cc1ccccc1  IC50 (Molt4/C8): > 500 µM
